Data on 23 compounds can be found in ChEMBL document CHEMBL5108040, “N-1,2,3-Triazole-isatin derivatives: anti-proliferation effects and target identification in solid tumour cell lines” (RSC Med Chem, 2022).

pIC50: −log10 of the molar value. Calls of active or inactive are those of the source. The calls are words filed in the database; no cut-off is given here.

Data set [1] can be described thus: Cytotoxicity against HEK293 cells assessed as inhibition of cell growth incubated for 72 hrs by MTT assay. It is filed as toxicity, cell-based. The settings on record: human. The method, boiled down:
(§1)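 MTT assay in human tumour lines SW480 (colon), A549 (lung adenocarcinoma), MCF7 and MDA-MB-231 (breast), in non-tumorigenic breast MCF10A, and in human embryonic kidney Hek293 as non-tumour reference. Compounds tested at several concentrations for 72 h; IC50 derived from dose-response and given as mean ± error. Cisplatin as reference.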
(In general: Formazan colour is commonly taken as a measure of viable cells.)

For a further data set, the system named is SW480. As to the kind of experiment: Antiproliferative activity against human SW480 cells assessed as inhibition of cell growth incubated for 72 hrs by MTT assay. It is filed as functional, cell-based. Particulars: SW480, 72 h. In short, it runs like this: as §1
The next data set deals with A549. As to the kind of experiment: Antiproliferative activity against human A549 cells assessed as inhibition of cell growth incubated for 72 hrs by MTT assay. It is filed as functional, cell-based. The settings on record: A549, 72 h. In short, it runs like this:
as §1

The test system of data set [2] is MDA-MB-231. As to the kind of experiment: Downregulation of EP300 gene expression in human MDA-MB-231 cells at IC50 concentration incubated for 72 hrs by RT-PCR analysis. The data set is classed as functional, cell-based.
In data set [3] the test system is MCF-10A. As to the kind of experiment: Antiproliferative activity against human MCF-10A cells assessed as inhibition of cell growth incubated for 72 hrs by MTT assay. The data set is classed as functional, cell-based. The method, boiled down:
as §1

Data set [4] concerns MCF7. As to the kind of experiment: Antiproliferative activity against human MCF7 cells assessed as inhibition of cell growth incubated for 72 hrs by MTT assay. It is filed as functional, cell-based. Particulars: MCF7, 72 h. The method, boiled down:
as §1

In data set [5] the test system is MCF7. As to the kind of experiment: Downregulation of EP300 gene expression in human MCF7 cells at IC50 concentration incubated for 72 hrs by RT-PCR analysis. It is filed as functional, cell-based.
Data set [6] relates to MDA-MB-231. As to the kind of experiment: Antiproliferative activity against human MDA-MB-231 cells assessed as inhibition of cell growth incubated for 72 hrs by MTT assay. The settings on record: MDA-MB-231, 72 h. The data set is classed as functional, cell-based. In short, it runs like this: as §1
Data set [7] concerns MDA-MB-231. As to the kind of experiment: Downregulation of LYPLA2 gene expression in human MDA-MB-231 cells at IC50 concentration incubated for 72 hrs by RT-PCR analysis. The data set is classed as functional, cell-based. In short, it runs like this:
(§2)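 mRNA levels measured by qPCR in MCF7, MDA-MB-231 and MCF10A breast cells after compound treatment, against DMSO-treated vehicle control. LYPLA2 expression given as a ratio to GAPDH. Statistics by Brown-Forsythe and Welch ANOVA with Dunnett T3 correction; p < 0.05 and p < 0.01 marked.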

Data set [8] relates to MCF-10A. As to the kind of experiment: Downregulation of LYPLA2 gene expression in human MCF-10A cells at IC50 concentration incubated for 72 hrs by RT-PCR analysis. The data set is classed as functional, cell-based. The method, boiled down:
as §2

Data set [9] is described as follows: Antiproliferative activity against human SW182 cells assessed as inhibition of cell growth at 2.5 to 2 mM incubated for 24 hrs by MTT assay relative to control. It is filed as functional. Particulars: dose 2.5-2 mM, at 2 to 2.5 mM. More on the design: scale not given: the % may be the effect or the level left.
A short description of data set [10]: Antiproliferative activity against human H199 cells assessed as inhibition of cell growth at 2.5 to 2 mM incubated for 24 hrs by MTT assay relative to control. The data set is classed as functional. Further details: scale not given: the % may be the effect or the level left. The settings on record: dose 2.5-2 mM, at 2 to 2.5 mM.
Data set [11] has as its system MCF7. As to the kind of experiment: Downregulation of LYPLA2 gene expression in human MCF7 cells at IC50 concentration incubated for 72 hrs by RT-PCR analysis. The data set is classed as functional, cell-based. The method, boiled down:
as §2

In general, IC50 refers to the concentration that inhibits the measured activity by half. Usually pIC50 stands for −log10 of the IC50, conventionally taken in molar units. Take `Cc1ccc([C@]2(O)C(=O)N(Cc3cn(Cc4ccccc4)nn3)c3ccccc32)cc1`: in data set [1], the IC50 at 72 h was > 100 µM. Further, the pIC50 in the data set on SW480 and in the data set on A549 was < 4.00 throughout.
In the case of `O=C1C(=O)N(Cc2cn(Cc3ccccc3)nn2)c2ccccc21`, the outcome in the data set with MDA-MB-231 [2] and in the data set on MCF7 [5] was Active. In addition, the pIC50 with MCF-10A [3] was 5.74; in the data set with SW480, 4.49; in the data set with MCF7 [4], 5.86; in the data set on A549 it was 4.26; in the data set with MDA-MB-231 [6] it was 5.53. Moreover, the IC50 at 72 h in [1] stood at 63.7 µM.
Turning to `O=C1N(Cc2cn(Cc3ccccc3)nn2)c2ccccc2[C@]1(O)c1ccc2ccccc2c1`, the IC50 at 72 h in [1] stood at 14 µM. In addition, the values for the pIC50 in the data set on SW480 and in the data set with A549 were 5.06 and 4.63, respectively.
In the same order, the values of `O=C1N(Cc2cn(Cc3ccccc3)nn2)c2ccccc2[C@@]1(O)c1cccc(O)c1` are 33.7 µM, 4.50 and < 4.00.
For `O=C1N(Cc2cn(Cc3ccccc3)nn2)c2ccccc2[C@@]1(O)c1ccc2ccccc2c1`, the pIC50 in the data set on MCF-10A [3] was 5.88; in the data set with SW480, 5.00; with MCF7 [4], 5.76; in the data set on A549, 4.55; in the data set on MDA-MB-231 [6], 5.51. For the same compound, the IC50 at 72 h in [1] stood at 12.4 µM. For the same compound, the result with MDA-MB-231 [7] and in the data set on MCF-10A [8] was Active.
Regarding `O=C1N(Cc2cn(Cc3ccccc3)nn2)c2ccccc2[C@@]1(O)c1ccsc1`, the IC50 at 72 h in data set [1] came out at 46.4 µM. Further, the pIC50 is 4.20 with SW480 and 4.01 in the data set with A549.
On to `O=C(Cn1cc(CN2C(=O)C(=O)c3ccccc32)nn1)Nc1nc2ccccc2s1`, for which the Activity in data set [9] and in [10] was >50% in each case.
On to `CCCCn1cc(CN2C(=O)[C@@](O)(c3ccccc3)c3ccccc32)nn1`, for which, in [1], the half-maximal inhibitory concentration (IC50) at 72 h is > 100 µM. Also, the pIC50 in the data set on SW480 and with A549 was < 4.00 each time.
In the case of `O=C1N(Cc2cn(Cc3ccccc3)nn2)c2ccccc2[C@@]1(O)c1ccc(F)cc1`, the IC50 at 72 h in data set [1] came out at 50.3 µM. Also, the values for the negative logarithm of the IC50 (pIC50) in the data set with SW480 and with A549 were 4.55 and 4.14, respectively.
For the compound `CCCCn1cc(CN2C(=O)[C@](O)(c3ccccc3)c3ccccc32)nn1`, in [1], the IC50 at 72 h was > 100 µM. Moreover, the pIC50 in the data set on SW480 and in the data set with A549 was < 4.00 throughout.
Consider `CS(=O)(=O)c1ccc2nc(NC(=O)Cn3cc(CN4C(=O)C(=O)c5ccccc54)nn3)sc2c1`, for which the Activity in data set [9] and in [10] was >50% each time.
`O=C1N(Cc2cn(Cc3ccccc3)nn2)c2ccc(Br)cc2[C@]1(O)c1ccccc1`: the pIC50 in the data set with MCF-10A [3] was 5.99; in the data set with SW480, 4.54; with MCF7 [4], 5.83; with A549, 4.18; in the data set with MDA-MB-231 [6], 5.85. For the same compound, in data set [1], the IC50 at 72 h turned out to be 36.1 µM. For the same compound, the outcome in the data set on MDA-MB-231 [7] and in the data set on MCF7 [11] was Active.
As for `COc1ccc([C@@]2(O)C(=O)N(Cc3cn(Cc4ccccc4)nn3)c3ccccc32)cc1`, the IC50 at 72 h in [1] is 38 µM. In addition, the pIC50 with SW480 is 4.44; in the data set on A549, 4.02.
As to `O=C1N(Cc2cn(Cc3ccccc3)nn2)c2ccccc2[C@@]1(O)c1ccccc1`, the IC50 at 72 h in [1] was > 100 µM. In addition, the pIC50 with SW480 is 4.20; with A549, < 4.00.
Take `O=C1N(Cc2cn(Cc3ccccc3)nn2)c2ccccc2[C@]1(O)c1ccccc1`: the IC50 at 72 h in data set [1] was > 100 µM. Moreover, the pIC50 in the data set with SW480 is 4.12; in the data set with A549, < 4.00.
In the same order, the values of `O=C1N(Cc2cn(Cc3ccccc3)nn2)c2ccccc2[C@]1(O)c1ccsc1` are 64 µM, 4.53 and < 4.00.
Consider `COc1ccc([C@]2(O)C(=O)N(Cc3cn(Cc4ccccc4)nn3)c3ccccc32)cc1`, for which, in data set [1], the IC50 at 72 h was > 100 µM. Also, the pIC50 in the data set on SW480 was 4.12; in the data set on A549 it was < 4.00.
In the same order, the values of `CC(C)[C@@H]1CC[C@@H](C)C[C@@H]1n1cc(CN2C(=O)C3(OCCO3)c3ccccc32)nn1` are > 100 µM, < 4.00 and < 4.00.
In the case of `O=C1N(Cc2cn(Cc3ccccc3)nn2)c2ccccc2[C@]1(O)c1ccc(F)cc1`, in data set [1], the IC50 at 72 h was 53.5 µM. The pIC50 in the data set on SW480 was 4.49; with A549, 4.11.
Consider `Cc1ccc2c(c1)C(=O)C(=O)N2Cc1cn(Cc2ccccc2)nn1`, for which the outcome in the data set on MDA-MB-231 [2] and in the data set on MCF7 [5] was Active. In addition, the negative logarithm of the IC50 (pIC50) with MCF-10A [3] is 5.81; in the data set with SW480, 4.58; in the data set on MCF7 [4], 5.82; with A549, 4.38; with MDA-MB-231 [6], 5.62. Besides, in data set [1], the IC50 at 72 h was 26.9 µM.
With `CC(C)[C@@H]1CC[C@@H](C)C[C@@H]1n1cc(CN2C(=O)C(=O)c3ccccc32)nn1`, the outcome in the data set with MDA-MB-231 [2] and in the data set with MCF7 [5] was Active. The pIC50 is 5.97 in the data set with MCF-10A [3]; 5.05 with SW480; 5.87 in the data set with MCF7 [4]; 4.27 in the data set on A549; 5.75 in the data set on MDA-MB-231 [6]. Moreover, the IC50 at 72 h in [1] is 23.1 µM.
`O=C1N(Cc2cn(Cc3ccccc3)nn2)c2ccc(Br)cc2[C@@]1(O)c1ccccc1`: the pIC50 is 5.96 in the data set with MCF-10A [3]; 4.72 with SW480; 5.69 in the data set on MCF7 [4]; 4.53 in the data set on A549; 5.79 with MDA-MB-231 [6]. In addition, the IC50 at 72 h in data set [1] stood at 87.3 µM.
As to `Cc1ccc2nc(NC(=O)Cn3cc(CN4C(=O)C(=O)c5ccccc54)nn3)sc2c1`, the Activity in data set [9] and in data set [10] was >50% each time.
